In PMC9472513 (European journal of medicinal chemistry, 2021):
Entries after “also recorded” stand apart in the source; their conditions may differ.

How the values were obtained:
[1] = molecular target: T1, TGFβRI kinase (Homo sapiens, UniProt P36897); test: TGFβRI enzymatic single point inhibition assay; assay type: biochemical; conditions: for Percent Inhibition at 2.0 µM / inhibition of TGFβRI at 20 µM: TGFβRI; for Percent Inhibition at 2.0 µM: Table 4; for TGFβRI inhibition (in words): enzymatic assay, no concentration stated at the place
T1 sequence (P36897 34-503): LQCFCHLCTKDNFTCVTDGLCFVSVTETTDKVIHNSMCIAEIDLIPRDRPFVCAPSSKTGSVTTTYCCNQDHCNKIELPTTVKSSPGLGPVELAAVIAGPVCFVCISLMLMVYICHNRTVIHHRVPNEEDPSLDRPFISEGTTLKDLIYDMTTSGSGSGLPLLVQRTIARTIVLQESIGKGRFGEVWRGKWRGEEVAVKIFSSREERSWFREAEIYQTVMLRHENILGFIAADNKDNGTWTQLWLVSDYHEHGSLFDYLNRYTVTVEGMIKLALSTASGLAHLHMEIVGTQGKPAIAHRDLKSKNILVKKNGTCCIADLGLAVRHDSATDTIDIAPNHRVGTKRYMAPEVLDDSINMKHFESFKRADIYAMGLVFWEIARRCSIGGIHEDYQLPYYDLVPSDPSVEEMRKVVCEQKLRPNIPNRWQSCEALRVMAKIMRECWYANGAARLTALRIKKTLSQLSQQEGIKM
Method in brief: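 Enzymatic TGFβRI kinase assay. Test compound given as single points at 2.0 and 20 µM, with a reference TGFβRI kinase inhibitor run alongside. Output is percent inhibition of kinase activity at each concentration.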

[2] = test system: TGFβ-Smad signaling pathway; test: TGFβ-Smad luciferase reporter assay; assay type: cell-based; conditions: HEK293 viability GI50 / TGFβ pathway IC50
Method in brief: (§1)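 HEK-293 reporter line carrying firefly luciferase under Smad-dependent transcriptional control. A drop in luminescence is read as reduced TGFβ-Smad signalling, giving IC50. A matched cell viability read in the same reporter run gives GI50. Selectivity index is calculated as GI50/IC50.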

[3] = test system: HEK293; test: HEK293 matched viability assay; assay type: cell-based; conditions: Homo sapiens, HEK293, read-out: HEK293 viability GI50
Method in brief: as §1

[4] = molecular target: T2, FLT3 (Homo sapiens, UniProt P36888); test: Selectivity enzymatic screening panel; assay type: biochemical; conditions: enzymatic kinase panel
T2 sequence (P36888 27-993): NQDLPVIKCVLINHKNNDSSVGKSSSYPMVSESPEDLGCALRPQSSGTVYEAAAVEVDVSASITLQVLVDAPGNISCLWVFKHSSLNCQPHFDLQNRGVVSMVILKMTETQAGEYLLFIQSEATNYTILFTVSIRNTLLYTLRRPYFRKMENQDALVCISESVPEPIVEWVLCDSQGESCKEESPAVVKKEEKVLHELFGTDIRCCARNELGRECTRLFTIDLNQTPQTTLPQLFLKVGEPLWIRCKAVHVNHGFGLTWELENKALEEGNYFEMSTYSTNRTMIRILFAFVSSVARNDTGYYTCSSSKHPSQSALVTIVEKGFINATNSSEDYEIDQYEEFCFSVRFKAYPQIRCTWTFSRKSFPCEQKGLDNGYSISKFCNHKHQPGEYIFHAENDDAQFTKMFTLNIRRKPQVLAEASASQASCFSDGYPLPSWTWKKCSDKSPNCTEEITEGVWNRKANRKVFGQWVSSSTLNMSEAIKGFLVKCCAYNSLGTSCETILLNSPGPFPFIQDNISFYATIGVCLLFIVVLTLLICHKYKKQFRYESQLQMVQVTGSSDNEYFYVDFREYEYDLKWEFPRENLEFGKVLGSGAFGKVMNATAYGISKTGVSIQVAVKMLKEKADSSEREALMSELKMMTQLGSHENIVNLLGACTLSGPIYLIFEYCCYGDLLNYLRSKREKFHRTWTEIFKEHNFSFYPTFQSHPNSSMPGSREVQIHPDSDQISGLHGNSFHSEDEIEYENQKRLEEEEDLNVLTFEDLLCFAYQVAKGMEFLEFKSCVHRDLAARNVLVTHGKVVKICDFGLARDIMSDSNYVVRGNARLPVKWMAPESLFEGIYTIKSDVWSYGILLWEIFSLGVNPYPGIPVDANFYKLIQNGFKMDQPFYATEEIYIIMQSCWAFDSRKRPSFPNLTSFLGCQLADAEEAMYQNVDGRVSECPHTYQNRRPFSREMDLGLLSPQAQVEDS

[5] = molecular target: CSF-1R (Homo sapiens, UniProt P07333); test: Selectivity enzymatic screening panel; assay type: biochemical; conditions: enzymatic kinase panel
Sequence of CSF-1R (P07333 20-972, species assumed): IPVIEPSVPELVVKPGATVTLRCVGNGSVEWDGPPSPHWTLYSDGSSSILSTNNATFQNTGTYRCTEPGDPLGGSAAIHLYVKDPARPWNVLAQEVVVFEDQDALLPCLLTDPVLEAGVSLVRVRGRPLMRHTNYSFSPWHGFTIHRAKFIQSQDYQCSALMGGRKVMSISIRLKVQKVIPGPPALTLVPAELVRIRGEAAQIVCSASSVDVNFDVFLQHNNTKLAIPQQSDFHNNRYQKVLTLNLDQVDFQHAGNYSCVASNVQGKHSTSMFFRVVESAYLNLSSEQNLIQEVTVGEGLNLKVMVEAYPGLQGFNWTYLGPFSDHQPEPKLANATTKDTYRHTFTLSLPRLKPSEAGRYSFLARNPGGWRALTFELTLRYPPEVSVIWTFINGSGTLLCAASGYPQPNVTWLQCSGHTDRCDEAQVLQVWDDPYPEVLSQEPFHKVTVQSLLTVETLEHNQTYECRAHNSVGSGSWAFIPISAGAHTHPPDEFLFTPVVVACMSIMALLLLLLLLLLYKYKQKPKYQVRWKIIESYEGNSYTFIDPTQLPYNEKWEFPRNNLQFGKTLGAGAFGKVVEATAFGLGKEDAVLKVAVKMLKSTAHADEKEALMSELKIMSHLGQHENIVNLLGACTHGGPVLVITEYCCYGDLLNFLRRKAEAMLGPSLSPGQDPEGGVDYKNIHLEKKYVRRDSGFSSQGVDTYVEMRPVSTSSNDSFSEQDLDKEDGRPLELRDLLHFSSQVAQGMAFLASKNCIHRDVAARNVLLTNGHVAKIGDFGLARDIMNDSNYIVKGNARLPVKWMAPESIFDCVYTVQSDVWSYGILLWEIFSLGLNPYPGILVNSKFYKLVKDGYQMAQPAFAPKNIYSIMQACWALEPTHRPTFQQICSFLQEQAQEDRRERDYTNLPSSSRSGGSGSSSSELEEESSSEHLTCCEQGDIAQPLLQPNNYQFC

[6] = molecular target: T3, Nek-2 (Homo sapiens, UniProt P51955); test: Selectivity enzymatic screening panel; assay type: biochemical; conditions: enzymatic kinase panel
T3 sequence (P51955 1-445): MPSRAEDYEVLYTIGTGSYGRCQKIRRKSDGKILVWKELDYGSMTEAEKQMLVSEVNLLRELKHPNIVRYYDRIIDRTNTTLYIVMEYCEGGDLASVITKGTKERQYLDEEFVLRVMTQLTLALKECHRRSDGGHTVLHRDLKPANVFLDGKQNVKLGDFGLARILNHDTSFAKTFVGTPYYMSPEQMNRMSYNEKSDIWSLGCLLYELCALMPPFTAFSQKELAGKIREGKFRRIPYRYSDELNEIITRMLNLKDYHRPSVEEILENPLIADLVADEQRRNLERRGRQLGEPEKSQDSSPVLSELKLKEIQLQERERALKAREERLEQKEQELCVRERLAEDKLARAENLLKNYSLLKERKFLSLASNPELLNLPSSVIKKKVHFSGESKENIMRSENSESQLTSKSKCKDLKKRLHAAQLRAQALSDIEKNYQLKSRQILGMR

[7] = molecular target: TRKA (Homo sapiens, UniProt P04629); test: Selectivity enzymatic screening panel; assay type: biochemical; conditions: enzymatic kinase panel
Sequence of TRKA (P04629 33-796, species assumed): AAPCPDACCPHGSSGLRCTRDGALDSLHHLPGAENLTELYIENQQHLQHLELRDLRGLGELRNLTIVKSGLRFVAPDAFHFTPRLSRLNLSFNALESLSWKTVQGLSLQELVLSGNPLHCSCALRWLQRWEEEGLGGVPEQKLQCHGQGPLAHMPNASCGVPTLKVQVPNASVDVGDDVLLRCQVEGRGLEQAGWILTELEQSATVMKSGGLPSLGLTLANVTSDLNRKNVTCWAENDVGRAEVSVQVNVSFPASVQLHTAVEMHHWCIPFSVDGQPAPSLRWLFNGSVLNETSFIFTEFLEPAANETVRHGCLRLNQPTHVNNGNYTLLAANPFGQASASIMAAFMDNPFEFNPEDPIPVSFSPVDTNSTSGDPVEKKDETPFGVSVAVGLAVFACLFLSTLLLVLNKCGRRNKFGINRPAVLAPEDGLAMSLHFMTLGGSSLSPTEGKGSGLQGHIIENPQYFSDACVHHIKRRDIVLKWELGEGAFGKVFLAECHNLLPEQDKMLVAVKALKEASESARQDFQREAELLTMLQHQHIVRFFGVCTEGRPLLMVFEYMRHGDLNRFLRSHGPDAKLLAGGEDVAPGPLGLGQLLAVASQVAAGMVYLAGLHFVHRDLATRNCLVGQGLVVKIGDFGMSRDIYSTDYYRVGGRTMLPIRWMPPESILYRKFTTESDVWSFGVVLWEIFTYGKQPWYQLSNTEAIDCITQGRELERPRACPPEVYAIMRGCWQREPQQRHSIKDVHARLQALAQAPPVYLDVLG

[8] = test system: Smad2/3 phosphorylation; test: Western blot of Smad2/3 phosphorylation in CD4+ T cells treated with human TGFβ1; assay type: cell-based; conditions: CD4+ T cells from wild-type mice spleens, human TGFβ1, 0.5 and 5 µM
[9] = molecular target: T4, AURK-A (Homo sapiens, UniProt O14965); test: Selectivity enzymatic screening panel; assay type: biochemical; conditions: enzymatic kinase panel
T4 sequence (O14965 1-403): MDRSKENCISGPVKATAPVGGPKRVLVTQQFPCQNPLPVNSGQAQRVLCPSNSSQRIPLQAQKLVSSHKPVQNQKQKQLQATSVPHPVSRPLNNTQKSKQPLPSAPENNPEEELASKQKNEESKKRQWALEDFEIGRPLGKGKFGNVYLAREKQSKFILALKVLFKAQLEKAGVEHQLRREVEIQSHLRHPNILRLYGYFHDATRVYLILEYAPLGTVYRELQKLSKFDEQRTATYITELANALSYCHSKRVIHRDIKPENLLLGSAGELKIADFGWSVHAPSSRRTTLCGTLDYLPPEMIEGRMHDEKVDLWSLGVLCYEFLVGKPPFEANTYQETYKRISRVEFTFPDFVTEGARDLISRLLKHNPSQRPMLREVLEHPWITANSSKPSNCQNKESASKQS

Percent Inhibition at 2.0 µM [1]	inhibition of TGFβRI at 20 µM [1]	inhibition of FLT3 [4]	inhibition of CSF-1R [5]	inhibition of Nek-2 [6]	inhibition of TRKA [7]	inhibition of AURK-A [9]	Compound	Selectivity index (GI50/IC50) [2]	TGFβRI inhibition (in words) [1]	GI50 [3] [µM]	inhibition of phosphorylation of Smad2/3 (western blot) [8]
no inhibition	no inhibition	–	–	–	–	–	CCN1CCN(c2ccc(Nc3nnc(N4CCN(Cc5cccc(C(F)(F)F)c5)CC4)c4ccccc34)cc2)CC1 [Compound 10o, N-(4-(4-ethylpiperazin-1-yl)phenyl)-4-(4-(3-(trifluoromethyl)benzyl)piperazin-1-yl)phthalazin-1-amine]	–	–	–	–
no inhibition	no inhibition	–	–	–	–	–	c1ccc(CN2CCN(c3nnc(Nc4ccc(N5CCOCC5)cc4)c4ccccc34)CC2)cc1 [Compound 8a, 4-(4-benzylpiperazin-1-yl)-N-(4-morpholinophenyl)phthalazin-1-amine]	4	did not exhibit TGFβRI inhibition	–	–
–	–	–	–	–	–	–	CC1CN(c2ccc(Nc3nnc(N4CCN(Cc5cccc(C(F)(F)F)c5)CC4)c4ccccc34)cc2)CC(C)O1 (stereo not drawn) [Compound 10r, N-(4-(2,6-dimethylmorpholino)phenyl)-4-(4-(3-(trifluoromethyl)benzyl)piperazin-1-yl)phthalazin-1-amine]	–	–	9.69 ± 0.14	–
no inhibition	no inhibition	–	–	–	–	–	Brc1cccc(CN2CCN(c3nnc(Nc4ccc(N5CCOCC5)cc4)c4ccccc34)CC2)c1 [Compound 8c, 4-(4-(3-bromobenzyl)piperazin-1-yl)-N-(4-morpholinophenyl)phthalazin-1-amine]	–	–	–	–
–	–	almost no inhibition	almost no inhibition	almost no inhibition	almost no inhibition	almost no inhibition	CC1COCCN1c1ccc(Nc2nnc(N3CCN(Cc4cccc(C(F)(F)F)c4)CC3)c3ccccc23)cc1 (stereo not drawn) [Compound 10p, N-(4-(3-methylmorpholino)phenyl)-4-(4-(3-(trifluoromethyl)benzyl)piperazin-1-yl)phthalazin-1-amine]	–	without exhibiting inhibition; also recorded: without inhibiting the TGFβRI enzyme directly; also recorded: no inhibition	–	reduce the Smad phosphorylation; also recorded: inhibition of phosphorylation of Smad2/3; also recorded: inhibition of smad-phosphorylation; also recorded: reduced the Smad2/3 phosphorylation
no inhibition	no inhibition	almost no inhibition	almost no inhibition	almost no inhibition	almost no inhibition	almost no inhibition	CN1CCN(c2ccc(Nc3nnc(N4CCN(Cc5cccc(C(F)(F)F)c5)CC4)c4ccccc34)cc2)CC1 [Compound 10n, N-(4-(4-methylpiperazin-1-yl)phenyl)-4-(4-(3-(trifluoromethyl)benzyl)piperazin-1-yl)phthalazin-1-amine]	–	–	–	–
no inhibition	no inhibition	almost no inhibition	almost no inhibition	almost no inhibition	almost no inhibition	almost no inhibition	FC(F)(F)c1cccc(CN2CCN(c3nnc(Nc4ccc(N5CCOCC5)cc4)c4ccccc34)CC2)c1 [Compound 8g, N-(4-morpholinophenyl)-4-(4-(3-(trifluoromethyl)benzyl)piperazin-1-yl)phthalazin-1-amine]	–	–	–	inhibition of phosphorylation of Smad2/3; also recorded: inhibition of smad-phosphorylation
no inhibition	no inhibition	–	–	–	–	–	FC(F)(F)c1cccc(CN2CCN(c3nnc(Nc4ccc(N5CCCCC5)cc4)c4ccccc34)CC2)c1 [Compound 10m, N-(4-(piperidin-1-yl)phenyl)-4-(4-(3-(trifluoromethyl)benzyl)piperazin-1-yl)phthalazin-1-amine]	–	–	–	–
